# According to paper PMC3515069 (Toxicology, 2012):
# Entries after “also recorded” stand apart in the source; their conditions may differ. Like-named read-outs stand apart in the source and are kept apart here.
# Key:
# AhR [1] = target: T1, AhR (Homo sapiens, UniProt P35869); details: human cells; ref Van der Heiden et al., 2007; cited from earlier work
# T1 sequence (P35869 11-848): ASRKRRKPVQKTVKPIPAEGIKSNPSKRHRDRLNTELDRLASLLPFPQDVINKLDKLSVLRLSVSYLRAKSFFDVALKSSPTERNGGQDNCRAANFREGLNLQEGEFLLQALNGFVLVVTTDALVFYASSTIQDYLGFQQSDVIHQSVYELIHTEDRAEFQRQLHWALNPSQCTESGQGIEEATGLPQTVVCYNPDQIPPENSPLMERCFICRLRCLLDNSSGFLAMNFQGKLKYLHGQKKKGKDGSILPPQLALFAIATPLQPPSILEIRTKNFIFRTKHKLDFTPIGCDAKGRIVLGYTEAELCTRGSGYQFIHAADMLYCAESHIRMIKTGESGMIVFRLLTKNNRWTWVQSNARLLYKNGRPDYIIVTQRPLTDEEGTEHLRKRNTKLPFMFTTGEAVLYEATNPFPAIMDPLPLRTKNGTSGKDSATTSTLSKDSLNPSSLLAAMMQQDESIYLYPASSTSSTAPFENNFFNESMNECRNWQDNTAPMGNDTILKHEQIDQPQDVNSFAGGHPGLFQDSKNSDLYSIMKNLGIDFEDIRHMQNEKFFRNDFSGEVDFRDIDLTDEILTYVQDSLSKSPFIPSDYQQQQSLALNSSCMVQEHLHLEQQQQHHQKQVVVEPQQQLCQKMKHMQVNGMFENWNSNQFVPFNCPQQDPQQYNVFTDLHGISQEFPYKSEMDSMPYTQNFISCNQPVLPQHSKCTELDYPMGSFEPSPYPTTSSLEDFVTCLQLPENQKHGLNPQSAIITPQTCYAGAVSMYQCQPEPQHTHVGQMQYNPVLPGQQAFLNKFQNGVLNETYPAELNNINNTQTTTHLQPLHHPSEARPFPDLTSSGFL
# AhR [2] = target: T2, AhR (Rattus norvegicus, UniProt P41738); details: rat H4IIE cells; ref Van der Heiden et al., 2007; cited from earlier work
# T2 sequence (P41738 10-853): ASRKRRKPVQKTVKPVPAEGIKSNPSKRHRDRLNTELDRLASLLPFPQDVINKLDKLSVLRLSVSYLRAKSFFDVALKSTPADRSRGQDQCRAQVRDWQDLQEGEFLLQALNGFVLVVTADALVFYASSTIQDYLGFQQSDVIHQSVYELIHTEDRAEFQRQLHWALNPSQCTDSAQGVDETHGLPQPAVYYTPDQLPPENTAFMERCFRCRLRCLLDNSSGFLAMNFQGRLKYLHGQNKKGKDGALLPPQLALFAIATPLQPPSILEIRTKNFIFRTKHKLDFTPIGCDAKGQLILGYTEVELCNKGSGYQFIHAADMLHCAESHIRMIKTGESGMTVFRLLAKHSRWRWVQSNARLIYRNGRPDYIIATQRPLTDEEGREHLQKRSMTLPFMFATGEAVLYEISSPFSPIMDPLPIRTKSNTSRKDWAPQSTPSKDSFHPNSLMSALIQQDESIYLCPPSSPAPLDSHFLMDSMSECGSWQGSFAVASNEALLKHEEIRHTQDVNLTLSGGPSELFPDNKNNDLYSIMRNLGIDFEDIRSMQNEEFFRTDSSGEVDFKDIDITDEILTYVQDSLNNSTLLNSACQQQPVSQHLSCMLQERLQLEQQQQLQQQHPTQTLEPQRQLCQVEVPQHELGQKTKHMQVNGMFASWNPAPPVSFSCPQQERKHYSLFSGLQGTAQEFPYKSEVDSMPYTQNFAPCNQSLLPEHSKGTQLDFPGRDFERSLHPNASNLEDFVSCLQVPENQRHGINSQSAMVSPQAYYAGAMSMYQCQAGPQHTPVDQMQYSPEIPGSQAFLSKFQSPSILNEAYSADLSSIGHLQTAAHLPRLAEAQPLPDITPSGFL
# AhR [3] = target: T1, AhR; experiment: AhR antagonist luciferase assay; assay type: cell-based; details: human HG2L6.1c3 cells, 10 μM with 10 nM TCDD
# AhR [4] = target: T1, AhR; experiment: CYP1A1 mRNA induction by qRT-PCR, human MCF-7 cells; details: for concentration inducing ~20% of the maximal response of 10 nM TCDD: concentrations up to 100 μM
# AhR [5] = target: T2, AhR; assay type: cell-based; details: rat H4IIE cells; for antagonistic effect (in words): 10 μM Chr-13 or 1 μM Chr-19 with TCDD, qRT-PCR
# AhR [6] = target: T1, AhR; assay type: cell-based; details: human MCF-7 cells; for antagonistic effect (in words): 100 μM Chr-13 or 10 μM Chr-19 with TCDD
# AhR [7] = target: T2, AhR; experiment: CYP1A1 mRNA induction by qRT-PCR, rat H4IIE cells; details: for concentration inducing ~20% of the maximal response of 10 nM TCDD: rat H4IIE cells, CYP1A1 mRNA
# AhR [8] = target: AhR (Mus musculus, UniProt P30561); experiment: AhR agonist luciferase induction, mouse H1L6.1c2 cells; assay type: cell-based; details: 10 μM; for AhR-dependent luciferase induction, normalised to maximal TCDD response: 24 hours, 1 nM TCDD = 100%; for AhR agonist activity (in words): luciferase
# Summary of the method: (§1)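 Mouse H1L6.1c2 (from Hepa1c1c7) and human HG2L6.1c3 (from HepG2) hepatoma lines stably carry firefly luciferase under four DREs upstream of the MMTV promoter. Cells were exposed for 24 h at 37°C to test compound (10 mM DMSO stock) in 0.1% DMSO, TCDD (mouse 1 nM, human 10 nM) or vehicle. Cells were PBS-washed and lysed, and luminescence was read. DMSO background was subtracted and values normalised to TCDD = 100%. S.D., n = 3.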
# AhR [9] = target: T1, AhR; details: MCF-7 cells, EROD analysis; ref Ciolino et al. (1999); cited from earlier work
# AhR [10] = target: T1, AhR
# AhR [11] = target: T2, AhR
# AhR [12] = target: T1, AhR; experiment: AhR agonist luciferase induction, human HG2L6.1c3 cells; assay type: cell-based; details: 10 μM
# Summary of the method: as §1
# AhR [13] = details: ref Medjakovic and Jungbauer, 2008; cited from earlier work
# AhR [14] = details: ref Ciolino and Yeh, 1999; cited from earlier work
# Chain of AhR (Mus musculus, UniProt P30561) (P30561 10-805 limits assumed): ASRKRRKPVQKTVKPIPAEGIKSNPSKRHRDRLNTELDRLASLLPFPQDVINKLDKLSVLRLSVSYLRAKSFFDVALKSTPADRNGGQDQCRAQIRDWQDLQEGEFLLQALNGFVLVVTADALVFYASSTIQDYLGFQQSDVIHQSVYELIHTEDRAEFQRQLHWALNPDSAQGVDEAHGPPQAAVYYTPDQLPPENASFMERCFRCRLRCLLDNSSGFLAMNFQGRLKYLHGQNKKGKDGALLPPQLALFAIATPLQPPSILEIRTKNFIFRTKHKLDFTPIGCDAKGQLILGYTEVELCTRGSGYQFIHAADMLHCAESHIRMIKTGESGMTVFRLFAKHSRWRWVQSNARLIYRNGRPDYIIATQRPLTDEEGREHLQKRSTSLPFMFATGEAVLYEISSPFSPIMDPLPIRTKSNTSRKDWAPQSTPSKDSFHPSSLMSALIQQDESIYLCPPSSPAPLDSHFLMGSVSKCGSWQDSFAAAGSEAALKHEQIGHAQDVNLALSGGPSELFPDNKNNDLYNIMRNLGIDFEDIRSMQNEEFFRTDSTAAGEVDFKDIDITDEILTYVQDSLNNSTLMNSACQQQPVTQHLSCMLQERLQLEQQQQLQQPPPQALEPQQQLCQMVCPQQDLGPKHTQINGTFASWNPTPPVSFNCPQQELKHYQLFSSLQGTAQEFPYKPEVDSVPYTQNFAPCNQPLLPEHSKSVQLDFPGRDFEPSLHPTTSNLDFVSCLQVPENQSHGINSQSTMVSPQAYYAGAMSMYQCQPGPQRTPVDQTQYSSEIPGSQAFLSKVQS
# Chain of AhR (Mus musculus, UniProt P30561) (P11499 whole entry partner): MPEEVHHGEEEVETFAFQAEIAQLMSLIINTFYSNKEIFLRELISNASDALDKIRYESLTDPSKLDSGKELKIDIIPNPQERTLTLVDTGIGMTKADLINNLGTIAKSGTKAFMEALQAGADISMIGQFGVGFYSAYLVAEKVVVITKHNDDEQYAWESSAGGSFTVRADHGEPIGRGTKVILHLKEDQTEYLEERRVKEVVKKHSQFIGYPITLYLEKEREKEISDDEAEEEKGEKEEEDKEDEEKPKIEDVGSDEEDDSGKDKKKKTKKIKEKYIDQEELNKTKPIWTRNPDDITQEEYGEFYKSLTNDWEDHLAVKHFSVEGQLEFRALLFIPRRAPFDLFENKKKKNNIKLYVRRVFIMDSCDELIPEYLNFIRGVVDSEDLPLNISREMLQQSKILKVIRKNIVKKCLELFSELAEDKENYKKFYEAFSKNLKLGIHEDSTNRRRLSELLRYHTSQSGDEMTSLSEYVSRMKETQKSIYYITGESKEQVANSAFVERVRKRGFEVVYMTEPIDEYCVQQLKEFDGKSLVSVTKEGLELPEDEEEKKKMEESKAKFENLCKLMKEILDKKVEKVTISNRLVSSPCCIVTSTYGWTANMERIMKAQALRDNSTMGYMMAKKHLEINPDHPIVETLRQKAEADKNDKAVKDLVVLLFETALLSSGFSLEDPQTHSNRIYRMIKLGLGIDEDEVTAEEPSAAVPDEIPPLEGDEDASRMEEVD
# Chain of AhR (Mus musculus, UniProt P30561) (O08915 whole entry partner): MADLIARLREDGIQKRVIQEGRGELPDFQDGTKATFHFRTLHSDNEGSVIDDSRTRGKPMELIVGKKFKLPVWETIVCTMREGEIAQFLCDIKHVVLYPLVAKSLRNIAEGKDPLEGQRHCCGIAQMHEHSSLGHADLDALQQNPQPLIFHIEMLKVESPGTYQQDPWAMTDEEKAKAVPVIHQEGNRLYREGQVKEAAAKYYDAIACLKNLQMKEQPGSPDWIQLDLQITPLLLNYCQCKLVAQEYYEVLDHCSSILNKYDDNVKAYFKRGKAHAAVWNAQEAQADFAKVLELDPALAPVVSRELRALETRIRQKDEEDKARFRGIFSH
smiles,measurement,setting,value
O=c1cc(-c2ccccc2)oc2cc(O)cc(O)c12 [chrysin],AhR activity (in words),AhR [1],partial agonist
same,AhR antagonistic effect (in words),AhR [2],no antagonistic effects
Nc1oc2ccccc2c(=O)c1-c1ccc(Cl)cc1 [Chr-4],AhR antagonist activity (in words),AhR [3],antagonised
"COc1ccc2c(=O)c(-c3ccc(Cl)cc3)c(N)oc2c1 [Chr-13, 2-amino-3-(4′-chlorophenyl)-7-methoxychromen-4-one]",AhR antagonist activity (in words),AhR [3],antagonised; also recorded: strong antagonist
same,EC50 (95% Confidence interval),"AhR [4]; human MCF-7 cells, CYP1A1 mRNA, 4 hours, assuming maximal response is reached",could not be obtained; also recorded: No agonistic effect
same,concentration inducing ~20% of the maximal response of 10 nM TCDD,"AhR [4]; human MCF-7 cells, CYP1A1 mRNA",no response was detected
same,"background induction, % of the maximal induction",AhR [5]; 10 μM Chr-13 added to TCDD C/R curve,~ 25%
same,antagonistic effect (in words),AhR [5],no antagonistic effects
same,reduction of the potency of TCDD,AhR [6]; 100 μM Chr-13,5 fold
same,antagonistic effect (in words),AhR [6]; qRT-PCR,weak antagonist
same,EC50,AhR [7],41.5 µM
same,concentration inducing ~20% of the maximal response of 10 nM TCDD,AhR [7],10 µM
same,"AhR-dependent luciferase induction, normalised to maximal TCDD response",AhR [8],50%
same,"AhR-dependent luciferase induction, normalised to maximal TCDD response",AhR [8]; listed as Chr 13,greater than 30%
same,AhR agonist activity (in words),AhR [8],strong agonist
O=c1c(O)c(-c2ccc(O)cc2)oc2cc(O)cc(O)c12 [kaempferol],AhR activity (in words),AhR [9],antagonist
"Clc1cc2c(cc1Cl)Oc1cc(Cl)c(Cl)cc1O2 [TCDD, 2,3,7,8-tetrachlorodibenzo-p-dioxin, reference compound]",EC50,AhR [4],0.661 nM
same,potency lower in human MCF-7 than in rat H4IIE cells,"AhR [4]; ratio of CYP1A1 mRNA EC50s, p<0.0001",6 fold
same,EC50,AhR [7],0.000113 µM
"COc1ccc(-c2cc3cc(Cl)ccc3oc2=O)cc1 [Chr-19, 6-Chloro-3-(4′-methoxy)phenylcoumarin]",EC50,AhR [10],140 µM
same,AhR antagonist activity (in words),AhR [3],antagonised; also recorded: antagonist
same,concentration inducing ~20% of the maximal response of 10 nM TCDD,"AhR [4]; human MCF-7 cells, CYP1A1 mRNA",10 µM
same,antagonistic effect (in words),AhR [5],no shift of the TCDD curve to the right
same,reduction of the potency of TCDD,AhR [6]; 10 μM Chr-19,3 fold
same,antagonistic effect (in words),AhR [6]; qRT-PCR,weak antagonist
same,reduction of the response to 10 nM TCDD,"AhR [6]; qRT-PCR, 10 μM",10%
same,EC50,AhR [11],7.7 µM
same,more potent in rat H4IIE than in human MCF-7 cells,AhR [11],approximately 20 fold
same,concentration inducing ~20% of the maximal response of 10 nM TCDD,AhR [7],1 µM
same,AhR agonist activity (in words),AhR [8],weak agonist
same,AhR agonist activity (in words),AhR [12],induced significant levels; also recorded: weak agonist
"O=c1c(O)c(-c2ccc(O)c(O)c2)oc2cc(O)cc(O)c12 [quercetin, Quercetin]",AhR activity (in words),AhR [9],AhR agonist
COc1ccc(-c2coc3cc(O)cc(O)c3c2=O)cc1 [Biochanin A],less potent than TCDD,AhR [13],100 fold
O=c1c(O)c(-c2ccccc2)oc2cc(O)cc(O)c12 [galangin],AhR activity (in words),AhR [14],AhR antagonist
